Experiments:
[1] = target: T1, 2-5A-dependent ribonuclease (Mus musculus) (UniProt Q05921); assay: Displacement of pA4[32P]pCp from mouse spleen RNase L at 1 uM; format: tissue-based
T1 sequence (whole entry): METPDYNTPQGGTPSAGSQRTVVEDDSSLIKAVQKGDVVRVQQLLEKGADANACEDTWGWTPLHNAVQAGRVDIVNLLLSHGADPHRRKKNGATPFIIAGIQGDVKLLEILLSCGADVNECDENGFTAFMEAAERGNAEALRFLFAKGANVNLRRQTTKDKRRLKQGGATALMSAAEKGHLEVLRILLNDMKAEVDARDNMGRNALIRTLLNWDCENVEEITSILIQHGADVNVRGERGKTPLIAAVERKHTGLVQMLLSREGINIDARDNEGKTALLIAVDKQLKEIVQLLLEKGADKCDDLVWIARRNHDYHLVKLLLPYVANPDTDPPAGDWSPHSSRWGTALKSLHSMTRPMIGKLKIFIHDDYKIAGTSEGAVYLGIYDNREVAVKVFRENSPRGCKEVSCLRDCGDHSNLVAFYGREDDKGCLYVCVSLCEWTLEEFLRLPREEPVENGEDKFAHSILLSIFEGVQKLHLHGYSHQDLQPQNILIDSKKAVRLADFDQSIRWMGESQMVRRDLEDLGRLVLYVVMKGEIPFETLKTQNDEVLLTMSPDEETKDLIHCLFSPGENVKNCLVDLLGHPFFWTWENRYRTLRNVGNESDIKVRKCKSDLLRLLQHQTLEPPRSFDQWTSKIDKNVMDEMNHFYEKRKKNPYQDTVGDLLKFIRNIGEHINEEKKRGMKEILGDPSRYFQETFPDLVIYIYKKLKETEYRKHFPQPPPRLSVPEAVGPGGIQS
Procedure, shortened: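 Competitive radiobinding using 20 µL male BALB/c mouse spleen 126 000g supernatant; oligoadenylate at 1 µM final with about 0.4 nM pA4-[32P]pCp in 25 µL. Held 60 min at 4 °C, filtered through nitrocellulose, washed with Tris pH 7.6/KCl/MgCl2/glycerol, bound radioactivity counted by scintillation. Triplicates; percent binding relative to natural pA4.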

[2] = species: Mus musculus; assay: Stability in mouse spleen assessed as ability to resist degradation by nuclease; format: ADME
Procedure, shortened: (§1)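 Oligoadenylate (2.5 nmol) mixed with 9 µL soluble mouse spleen 126 000g supernatant, kept at 4 °C. Sampled periodically: diluted with aqueous 0.1% TFA, spun 14 000g 10 min, run on C18 RP-HPLC (acetonitrile gradient in 0.1% TFA, 260 nm). Intact and degradation peaks integrated to follow degradation over time.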

[3] = target: T2, 2-5A-dependent ribonuclease (Mus musculus, UniProt Q05921); assay: Binding to mouse RNase L assessed as displacement of pA4-[32P]pCp
T2 sequence (Q05921 whole entry): T1 sequence (whole entry)

[4] = Half life in mouse spleen at 4 degreeC; format: ADME; procedure, shortened: as §1

Compound | Activity [1] | also measured
Nc1ncnc2c1ncn2[C@@H]1O[C@H](COP(=O)(O)O[C@@H]2[C@H](O)[C@@H](COP(=O)(O)O[C@H]3[C@H](O)[C@@H](COP(=O)(O)O)O[C@H]3n3cnc4c(N)ncnc43)O[C@H]2n2cnc3c(N)ncnc32)[C@@H](O)[C@H]1OP(=O)(O)O | 49% | –
Nc1ncnc2c1ncn2[C@@H]1O[C@H](COP(=O)(O)O[C@@H]2[C@H](O)[C@@H](COP(=O)(O)O)O[C@H]2n2cnc3c(N)ncnc32)[C@H](O)[C@H]1OP(=O)(O)OC[C@H]1O[C@@H](n2cnc3c(N)ncnc32)[C@H](OP(=O)(O)O)[C@@H]1O | 41% | –
Nc1ncnc2c1ncn2[C@@H]1O[C@H](COP(=O)(O)O[C@H]2[C@H](O)[C@@H](COP(=O)(O)O[C@H]3[C@H](O)[C@@H](COP(=O)(O)O[C@H]4[C@H](O)[C@@H](COP(=O)(O)O)O[C@H]4n4cnc5c(N)ncnc54)O[C@H]3n3cnc4c(N)ncnc43)O[C@H]2n2cnc3c(N)ncnc32)[C@@H](O)[C@H]1OP(=O)(O)O | 0% | –
Nc1ncnc2c1ncn2[C@@H]1O[C@H](COP(=O)(O)O)[C@H](O)[C@H]1OP(=O)(O)OC[C@H]1O[C@@H](n2cnc3c(N)ncnc32)[C@H](OP(=O)(O)OC[C@H]2O[C@@H](n3cnc4c(N)ncnc43)[C@H](OP(=O)(O)OC[C@H]3O[C@@H](n4cnc5c(N)ncnc54)[C@H](OP(=O)(O)O)[C@@H]3O)[C@H]2O)[C@H]1O | 43% | –
Nc1ncnc2c1ncn2[C@@H]1O[C@H](COP(=O)(O)O[C@H]2[C@H](O)[C@@H](COP(=O)(O)O[C@@H]3[C@H](O)[C@@H](COP(=O)(O)O[C@H]4[C@H](O)[C@@H](COP(=O)(O)O)O[C@H]4n4cnc5c(N)ncnc54)O[C@H]3n3cnc4c(N)ncnc43)O[C@H]2n2cnc3c(N)ncnc32)[C@@H](O)[C@H]1OP(=O)(O)O | 51% | –
Nc1ncnc2c1ncn2[C@@H]1O[C@H](COP(=O)(O)O)[C@H](O)[C@H]1OP(=O)(O)OC[C@H]1O[C@@H](n2cnc3c(N)ncnc32)[C@H](OP(=O)(O)OC[C@H]2O[C@@H](n3cnc4c(N)ncnc43)[C@H](OP(=O)(O)O)[C@@H]2O)[C@@H]1O | 64% | –
Nc1ncnc2c1ncn2[C@@H]1O[C@H](COP(=O)(O)O[C@@H]2[C@H](O)[C@@H](COP(=O)(O)O[C@@H]3[C@H](O)[C@@H](COP(=O)(O)O)O[C@H]3n3cnc4c(N)ncnc43)O[C@H]2n2cnc3c(N)ncnc32)[C@@H](O)[C@H]1OP(=O)(O)O | 39% | –
Nc1ncnc2c1ncn2[C@@H]1O[C@H](COP(=O)(O)O[C@H]2[C@H](O)[C@@H](COP(=O)(O)O[C@@H]3[C@H](O)[C@@H](COP(=O)(O)O)O[C@H]3n3cnc4c(N)ncnc43)O[C@H]2n2cnc3c(N)ncnc32)[C@@H](O)[C@H]1OP(=O)(O)O | 33% | –
Nc1ncnc2c1ncn2[C@@H]1O[C@H](COP(=O)(O)O)[C@H](O)[C@H]1OP(=O)(O)OC[C@H]1O[C@@H](n2cnc3c(N)ncnc32)[C@H](OP(=O)(O)OC[C@H]2O[C@@H](n3cnc4c(N)ncnc43)[C@H](OP(=O)(O)O)[C@@H]2O)[C@H]1O | 45% | –
Nc1ncnc2c1ncn2[C@@H]1O[C@H](COP(=O)(O)O[C@H]2[C@H](O)[C@@H](COP(=O)(O)O[C@H]3[C@H](O)[C@@H](COP(=O)(O)O)O[C@H]3n3cnc4c(N)ncnc43)O[C@H]2n2cnc3c(N)ncnc32)[C@@H](O)[C@H]1OP(=O)(O)O | 0% | –

Second part, led by results:

Activity [1] | Compound | also measured
93% | Nc1ncnc2c1ncn2[C@@H]1O[C@H](COP(=O)(O)O)[C@H](O)[C@H]1OP(=O)(O)OC[C@H]1O[C@@H](n2cnc3c(N)ncnc32)[C@H](OP(=O)(O)OC[C@H]2O[C@@H](n3cnc4c(N)ncnc43)[C@H](OP(=O)(O)OC[C@H]3O[C@@H](n4cnc5c(N)ncnc54)[C@H](OP(=O)(O)O)[C@@H]3O)[C@H]2O)[C@@H]1O | Stability [2]: Stable; EC50 [3]: 323 nM
33% | Nc1ncnc2c1ncn2[C@@H]1O[C@H](COP(=O)(O)O[C@H]2[C@H](O)[C@@H](COP(=O)(O)O[C@H]3[C@H](O)[C@@H](COP(=O)(O)O[C@@H]4[C@H](O)[C@@H](COP(=O)(O)O)O[C@H]4n4cnc5c(N)ncnc54)O[C@H]3n3cnc4c(N)ncnc43)O[C@H]2n2cnc3c(N)ncnc32)[C@@H](O)[C@H]1OP(=O)(O)O | –
37% | Nc1ncnc2c1ncn2[C@@H]1O[C@H](COP(=O)(O)O[C@@H]2[C@H](O)[C@@H](COP(=O)(O)O[C@H]3[C@H](O)[C@@H](COP(=O)(O)O[C@@H]4[C@H](O)[C@@H](COP(=O)(O)O)O[C@H]4n4cnc5c(N)ncnc54)O[C@H]3n3cnc4c(N)ncnc43)O[C@H]2n2cnc3c(N)ncnc32)[C@@H](O)[C@H]1OP(=O)(O)O | –
88% | Nc1ncnc2c1ncn2[C@@H]1O[C@H](COP(=O)(O)O[C@@H]2[C@@H](O)[C@@H](COP(=O)(O)O[C@@H]3[C@H](O)[C@@H](COP(=O)(O)O)O[C@H]3n3cnc4c(N)ncnc43)O[C@H]2n2cnc3c(N)ncnc32)[C@H](O)[C@H]1OP(=O)(O)OC[C@H]1O[C@@H](n2cnc3c(N)ncnc32)[C@H](OP(=O)(O)O)[C@@H]1O | EC50 [3]: 393 nM
86% | Nc1ncnc2c1ncn2[C@@H]1O[C@H](COP(=O)(O)O)[C@H](O)[C@H]1OP(=O)(O)OC[C@H]1O[C@@H](n2cnc3c(N)ncnc32)[C@H](OP(=O)(O)OC[C@H]2O[C@@H](n3cnc4c(N)ncnc43)[C@H](OP(=O)(O)OC[C@H]3O[C@@H](n4cnc5c(N)ncnc54)[C@H](OP(=O)(O)O)[C@@H]3O)[C@@H]2O)[C@@H]1O | –
67% | Nc1ncnc2c1ncn2[C@@H]1O[C@H](COP(=O)(O)O[C@@H]2[C@H](O)[C@@H](COP(=O)(O)O)O[C@H]2n2cnc3c(N)ncnc32)[C@H](O)[C@H]1OP(=O)(O)OC[C@H]1O[C@@H](n2cnc3c(N)ncnc32)[C@H](OP(=O)(O)OC[C@H]2O[C@@H](n3cnc4c(N)ncnc43)[C@H](OP(=O)(O)O)[C@@H]2O)[C@@H]1O | –
100% | Nc1ncnc2c1ncn2[C@@H]1O[C@H](COP(=O)(O)O[C@@H]2[C@H](O)[C@@H](COP(=O)(O)O[C@@H]3[C@H](O)[C@@H](COP(=O)(O)O[C@@H]4[C@H](O)[C@@H](COP(=O)(O)O)O[C@H]4n4cnc5c(N)ncnc54)O[C@H]3n3cnc4c(N)ncnc43)O[C@H]2n2cnc3c(N)ncnc32)[C@@H](O)[C@H]1OP(=O)(O)O | EC50 [3]: 0.9 nM; half-life [4]: 10 h
40% | Nc1ncnc2c1ncn2[C@@H]1O[C@H](COP(=O)(O)O[C@@H]2[C@H](O)[C@@H](COP(=O)(O)O[C@@H]3[C@H](O)[C@@H](COP(=O)(O)O[C@H]4[C@H](O)[C@@H](COP(=O)(O)O)O[C@H]4n4cnc5c(N)ncnc54)O[C@H]3n3cnc4c(N)ncnc43)O[C@H]2n2cnc3c(N)ncnc32)[C@@H](O)[C@H]1OP(=O)(O)O | –
24% | Nc1ncnc2c1ncn2[C@@H]1O[C@H](COP(=O)(O)O[C@@H]2[C@H](O)[C@@H](COP(=O)(O)O[C@H]3[C@H](O)[C@@H](COP(=O)(O)O[C@H]4[C@H](O)[C@@H](COP(=O)(O)O)O[C@H]4n4cnc5c(N)ncnc54)O[C@H]3n3cnc4c(N)ncnc43)O[C@H]2n2cnc3c(N)ncnc32)[C@@H](O)[C@H]1OP(=O)(O)O | –
51% | Nc1ncnc2c1ncn2[C@@H]1O[C@H](COP(=O)(O)O)[C@H](O)[C@H]1OP(=O)(O)OC[C@H]1O[C@@H](n2cnc3c(N)ncnc32)[C@H](OP(=O)(O)OC[C@H]2O[C@@H](n3cnc4c(N)ncnc43)[C@H](OP(=O)(O)OC[C@H]3O[C@@H](n4cnc5c(N)ncnc54)[C@H](OP(=O)(O)O)[C@@H]3O)[C@@H]2O)[C@H]1O | –
